From ChEMBL document CHEMBL1125497, “Synthesis and anticonvulsant activity of enaminones” (J Med Chem, 1992)

What was measured:
[1] = Antiepileptic activity in male CF1 mice 4 hr after administration measured in subcutaneous pentylenetetrazole (scMet) test at a dose of 100 mg/kg (no. of animals treated /protected); activity value is 0/1; format: functional, Mus musculus
[2] = Antiepileptic activity in male CF1 mice 0.50 hours after oral administration measured in neurological toxicity (Tox) test at a dose of 6 mg/kg (no. of animals treated /protected); activity value is 0/4; format: functional, Mus musculus
Rattus norvegicus [3] = test: Average seizure score for the rat cornea 0.5 hr after peroral administration of 0 mg/kg of compound; format: functional; details: route oral
Procedure, shortened: (§1)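 Sprague-Dawley rats (85–95 g initial) were kindled with 4 s, 8 mA corneal stimulations (butacaine anesthesia) to 10 consecutive stage 5 seizures. After a vehicle shock and a 2-day shock-free period, test drug was given ip or po and a single shock applied at time of peak effect. Seizures were scored on a modified Racine 0–5 scale. ED50 is the dose reducing severity by 50% (Litchfield–Wilcoxon).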

[4] = Antiepileptic activity in male CF1 mice 30 min after administration measured in subcutaneous pentylenetetrazole (scMet) test at a dose of 300 mg/kg (no. of animals treated /protected); activity value is 0/1; format: functional, Mus musculus
Rattus norvegicus [5] = test: Per oral dose (0 mg/Kg) reducing rat corneal kindling 0.5 hr after administration.; format: functional; procedure, shortened: as §1
[6] = Time of peak anticonvulsant effect in CF1 mice; format: functional, Mus musculus
Procedure, shortened: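 Male CF1 mice (ca. 24–34 g), compound in 0.5% methylcellulose suspension given ip or po; time (h) at which MES protection (against tonic hind limb extension) peaked was recorded and used for ED50 determination.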

[7] = Antiepileptic activity in male CF1 mice 30 min after administration measured in subcutaneous pentylenetetrazole (scMet) test at a dose of 100 mg/kg (no. of animals treated /protected); activity value is 0/1; format: functional, Mus musculus
[8] = Protective index was measured as TD50/ED50; format: ADME; details: read-out: PI
Rattus norvegicus [9] = test: Dose reducing the seizure severity in rat cornea 0.5 hr after peroral administration.; format: ADME, organism-based; details: po; procedure, shortened: as §1
[10] = Antiepileptic activity in male CF1 mice 2 hr after oral administration measured in neurological toxicity (Tox) test at a dose of 10 mg/kg (no. of animals treated /protected); activity value is 0/4; format: functional, Mus musculus
[11] = Oral dose producing neurotoxic effects in 50% of rats; format: ADME, organism-based; details: rat, in vivo
Procedure, shortened: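 Phase VI screen in male Sprague-Dawley rats dosed orally. MES protection and rotorod toxicity were scored as animals responding over animals tested at 0.25, 0.5, 1, 2 and 4 h.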

[12] = Antiepileptic activity in male CF1 mice 4 hr after administration measured in subcutaneous pentylenetetrazole (scMet) test at a dose of 300 mg/kg (no. of animals treated /protected); activity value is 0/1; format: functional, Mus musculus
Rattus norvegicus [13] = test: Average seizure score for the rat cornea 0.5 hr after peroral administration of 50 mg/kg of compound; format: functional; details: route oral; procedure, shortened: as §1
[14] = Dose at which anticonvulsant activity was observed in mice; format: functional, Mus musculus
[15] = Antiepileptic activity in male CF1 mice 0.5 hr after oral administration measured in maximum electroshock seizure(MES) test at a dose of 6 mg/kg (no. of animals treated /protected); activity value is 3/4; format: functional, Mus musculus
Rattus norvegicus [16] = test: Average seizure score for the rat cornea 0.5 hr after peroral administration of 40 mg/kg of compound; format: functional; details: route oral; procedure, shortened: as §1
[17] = Antiepileptic activity in male CF1 mice 4 hr after administration measured in maximum electroshock seizure(MES) test at a dose of 100 mg/kg (no. of animals treated /protected); activity value is 0/3; format: functional, Mus musculus
Rattus norvegicus [18] = test: Per oral dose (50 mg/Kg) reducing rat corneal kindling 0.5 hr after administration.; format: functional; procedure, shortened: as §1
[19] = Antiepileptic activity in male CF1 mice 1 hr after oral administration measured in maximum electroshock seizure(MES) test at a dose of 10 mg/kg; activity value is 4/4; format: functional, Mus musculus
[20] = Antiepileptic activity in male CF1 mice 4 hr after administration measured in neurological toxicity (Tox) test at a dose of 300 mg/kg (no. of animals treated /protected); activity value is 0/2; format: functional, Mus musculus
[21] = Time of peak neurotoxic effect in CF1 mice; format: ADME; details: mouse, in vivo
Procedure, shortened: (§2)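 Male CF1 mice (ca. 24–34 g), compound ip in 0.5% methylcellulose suspension; neurological deficit assessed by rotorod test, time (h) of peak neurotoxic effect recorded for TD50 determination.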

[22] = Antiepileptic activity in male CF1 mice 30 min after administration measured in maximum electroshock seizure(MES) test at a dose of 300 mg/kg (no. of animals treated /protected); activity value is 1/1; format: functional, Mus musculus
[23] = Dose elevating electroshock induced seizure by 20% in CF1 mice after ip administration.; format: functional, Mus musculus
Procedure, shortened: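 In CF1 male mice (ca. 24–34 g), compound was given ip in 0.5% methylcellulose. The current giving hind limb extension in 50% of mice was found by the up-and-down method, with 15–25 mice per group and a vehicle control group run with each experimental group. At least three doses were tested. The dose raising threshold current by 20% was taken from a plot of dose against % threshold increase.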

[24] = Antiepileptic activity in male CF1 mice 30 min after administration measured in neurological toxicity (Tox) test at a dose of 100 mg/kg (no. of animals treated /protected); activity value is 0/8; format: functional, Mus musculus
[25] = Antiepileptic activity in male CF1 mice 4 hr after administration measured in maximum electroshock seizure(MES) test at a dose of 300 mg/kg; format: functional, Mus musculus
[26] = Time of peak neurotoxic effect in CF1 MICE after ip administration.; format: ADME, organism-based; details: mouse, in vivo; procedure, shortened: as §2
[27] = Antiepileptic activity in male CF1 mice 4 hr after oral administration measured in neurological toxicity (Tox) test at a dose of 50 mg/kg (no. of animals treated /protected); activity value is 0/4; format: functional, Mus musculus
[28] = Antiepileptic activity in male CF1 mice 4 hr after administration measured in neurological toxicity (Tox) test at a dose of 100 mg/kg; activity value is 0/4; format: functional, Mus musculus
[29] = Antiepileptic activity in male CF1 mice 0.5 hr after oral administration measured in maximum electroshock seizure(MES) test at a dose of 50 mg/kg (no. of animals treated /protected); activity value is 4/4; format: functional, Mus musculus
[30] = Antiepileptic activity in male CF1 mice 1 hr after oral administration measured in maximum electroshock seizure(MES) test at a dose of 50 mg/kg; activity value is 3/4; format: functional, Mus musculus
[31] = Dose showing neurotoxicity in 50% of the at the time of peak neurotoxic effect in CF1 MICE after ip administration.; format: functional; details: Mus musculus
Procedure, shortened: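 Phase II quantification in CF1 male mice (ca. 24–34 g), dosing ip or po in 0.5% methylcellulose suspension. ED50 is protection from tonic hind limb extension in MES. TD50 is rotorod neurotoxicity. Both were read at time of peak effect and derived by Litchfield–Wilcoxon with 95% confidence limits.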

[32] = Antiepileptic activity in male CF1 mice 30 min after administration measured in neurological toxicity (Tox) test at a dose of 300 mg/kg (no. of animals treated /protected); activity value is 3/4; format: functional, Mus musculus

Compound `COC(=O)C1C(=O)C=C(Nc2ccc(Cl)cc2)CC1C` (stereo not drawn) has an Activity [1] of 0, an Activity [2] of 0 and an Average seizure score (Rattus norvegicus [3]) of 4.9. The Activity [4] was 0, the Reduction (Rattus norvegicus [5]) was 0% and the TPE [6] was 0.5. It also gave an Activity [7] of 0, a selectivity ratio [8] of 9.7 and an ED50 (Rattus norvegicus [9]; rat, in vivo) of 34.2 mg/kg. The Activity [10] was 0, the TD50 [11] was > 380 mg/kg and the Activity [12] was 0. The Average seizure score (Rattus norvegicus [13]) was 1.7, the Dose [14] was “<=100 mg kg-1” and the Activity [15] was 3. It also gave an Average seizure score (Rattus norvegicus [16]) of 2.6, an Activity [17] of 0 and a Reduction (Rattus norvegicus [18]) of 67%. It also gave an Activity [19] of 4, an Activity [20] of 0 and a TPE [21] of 2. It also gave an Activity [22] of 1.

Work on `COC(=O)C1C(=O)C=C(NCc2ccccc2)CC1C` (stereo not drawn) yielded a Dose [23] of 13 mg/kg, an Average seizure score (Rattus norvegicus [3]) of 5 and an Activity [4] of 0. The Reduction (Rattus norvegicus [5]) was 0%, the Activity [24] was 0 and the Activity [25] was 0.1. For the same compound, the TPE [26] was 0.25 h, the TPE [6] was 0.5 and the Activity [7] was 0. The selectivity ratio [8] was 7.7, the ED50 (Rattus norvegicus [9]; Rattus norvegicus, Cornea) was 78.3 mg/kg and the TD50 [11] was > 500 mg/kg. For the same compound, the Activity [12] was 0, the Average seizure score (Rattus norvegicus [13]) was 3.6 and the Activity [27] was 0. For the same compound, the Dose [14] was “<=100 mg kg-1”, the Activity [28] was 0 and the Activity [29] was 4. The Activity [30] was 3, the ED50 [31] was > 500 mg/kg and the Activity [17] was 0. For the same compound, the Reduction (Rattus norvegicus [18]) was 29%, the Activity [20] was 0 and the TPE [21] was 1. For the same compound, the Activity [32] was 3 and the Activity [22] was 1.
